Values after ≈ are worked out from the molar mass of the structure shown.
Tests used:
[1] = system: Staphylococcus aureus; test: Antibacterial activity against Staphylococcus aureus ATCC 6538 after 24 hrs by micro dilution method; type: functional; conditions: ATCC 6538, 24 h
Outline: (§1)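 Microdilution MIC in 96-well plates. Bacterial suspensions adjusted in sterile saline to 1.0 × 10^5 CFU/ml, giving 1.0 × 10^4 cfu per well in LB broth. Compounds tested at up to 1 mg/ml. Plates incubated 24 h. MIC taken as the lowest concentration with no visible growth under a binocular microscope. OD at 655 nm was also read against a blank and the positive control. Streptomycin and ampicillin were the positive controls.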

[2] = system: Bacillus cereus; test: Antibacterial activity against Bacillus cereus clinical isolate after 24 hrs by micro dilution method; type: functional; outline: as §1
[3] = system: Micrococcus flavus; test: Antibacterial activity against Micrococcus flavus ATCC 10240 after 24 hrs by micro dilution method; type: functional; conditions: ATCC 10240, 24 h; outline: as §1
[4] = system: Listeria monocytogenes; test: Antibacterial activity against Listeria monocytogenes NCTC 7973 after 24 hrs by micro dilution method; type: functional; conditions: NCTC 7973, 24 h; outline: as §1
[5] = system: Pseudomonas aeruginosa; test: Antibacterial activity against Pseudomonas aeruginosa ATCC 27853 after 24 hrs by micro dilution method; type: functional; conditions: ATCC 27853, 24 h; outline: as §1
[6] = system: Enterobacter cloacae; test: Antibacterial activity against Enterobacter cloacae human isolate after 24 hrs by micro dilution method; type: functional; outline: as §1
[7] = system: Salmonella typhimurium; test: Antibacterial activity against Salmonella Typhimurium ATCC 13311 after 24 hrs by micro dilution method; type: functional, Salmonella enterica subsp. enterica serovar Typhimurium; conditions: Salmonella enterica, ATCC 13311, 24 h; outline: as §1
[8] = system: Escherichia coli; test: Antibacterial activity against Escherichia coli ATCC 35210 after 24 hrs by micro dilution method; type: functional; conditions: ATCC 35210, 24 h; outline: as §1
[9] = system: Staphylococcus aureus; test: Antibacterial activity against Staphylococcus aureus ATCC 6538 treated for 24 hrs followed by sub-cultivated for 72 hrs by micro dilution method; type: functional
Outline: (§2)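 2 µl from each well was serially subcultured into 100 µl fresh broth per well and incubated a further 72 h. MBC is the lowest concentration with no visible growth, taken as 99.5% killing of the original inoculum. Streptomycin and ampicillin were the positive controls.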

[10] = system: Bacillus cereus; test: Antibacterial activity against Bacillus cereus clinical isolate treated for 24 hrs followed by sub-cultivated for 72 hrs by micro dilution method; type: functional; outline: as §2
[11] = system: Micrococcus flavus; test: Antibacterial activity against Micrococcus flavus ATCC 10240 treated for 24 hrs followed by sub-cultivated for 72 hrs by micro dilution method; type: functional; outline: as §2
[12] = system: Listeria monocytogenes; test: Antibacterial activity against Listeria monocytogenes NCTC 7973 treated for 24 hrs followed by sub-cultivated for 72 hrs by micro dilution method; type: functional; outline: as §2
[13] = system: Pseudomonas aeruginosa; test: Antibacterial activity against Pseudomonas aeruginosa ATCC 27853 treated for 24 hrs followed by sub-cultivated for 72 hrs by micro dilution method; type: functional; outline: as §2
[14] = system: Enterobacter cloacae; test: Antibacterial activity against Enterobacter cloacae human isolate treated for 24 hrs followed by sub-cultivated for 72 hrs by micro dilution method; type: functional; outline: as §2
[15] = system: Salmonella typhimurium; test: Antibacterial activity against Salmonella Typhimurium ATCC 13311 treated for 24 hrs followed by sub-cultivated for 72 hrs by micro dilution method; type: functional, Salmonella enterica subsp. enterica serovar Typhimurium; conditions: Salmonella enterica; outline: as §2
[16] = system: Escherichia coli; test: Antibacterial activity against Escherichia coli ATCC 35210 treated for 24 hrs followed by sub-cultivated for 72 hrs by micro dilution method; type: functional; outline: as §2
[17] = system: Talaromyces funiculosus; test: Antifungal activity against Penicillium funiculosum ATCC 36839 after 72 hrs by serial dilution method; type: functional; conditions: ATCC 36839, 72 h
Outline: (§3)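 Modified microdilution MIC. Spores were washed from malt agar cultures with sterile 0.85% saline containing 0.1% Tween 80 and adjusted to about 1.0 × 10^5 per 100 µl well in malt broth. Compounds were dissolved in DMSO (1 mg/ml). Plates incubated 72 h at 28 °C. MIC is the lowest concentration with no visible growth under a binocular microscope. Bifonazole and ketoconazole were the references.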

[18] = system: Penicillium ochrochloron; test: Antifungal activity against Penicillium ochrochloron ATCC 9112 after 72 hrs by serial dilution method; type: functional; conditions: ATCC 9112, 72 h; outline: as §3
[19] = system: Trichoderma viride; test: Antifungal activity against Trichoderma viride IAM 5061 after 72 hrs by serial dilution method; type: functional; conditions: IAM 5061, 72 h; outline: as §3
[20] = system: Aspergillus fumigatus; test: Antifungal activity against Aspergillus fumigatus human isolate after 72 hrs by serial dilution method; type: functional; outline: as §3
[21] = system: Aspergillus niger; test: Antifungal activity against Aspergillus niger ATCC 6275 after 72 hrs by serial dilution method; type: functional; conditions: ATCC 6275, 72 h; outline: as §3
[22] = system: Aspergillus flavus; test: Antifungal activity against Aspergillus flavus ATCC 9643 after 72 hrs by serial dilution method; type: functional; conditions: ATCC 9643, 72 h; outline: as §3
[23] = system: Aspergillus versicolor; test: Antifungal activity against Aspergillus versicolor ATCC 11730 after 72 hrs by serial dilution method; type: functional; conditions: ATCC 11730, 72 h; outline: as §3
[24] = system: Fulvia fulva; test: Antifungal activity against Fulvia fulva after 72 hrs by serial dilution method; type: functional; outline: as §3
[25] = system: Talaromyces funiculosus; test: Antifungal activity against Penicillium funiculosum ATCC 36839 treated for 72 hrs followed by sub-cultivated for 5 days by serial dilution method; type: functional
Outline: (§4)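 MFC obtained after the 72 h, 28 °C malt-broth microdilution (spore inoculum about 1.0 × 10^5 per well, compounds from 1 mg/ml DMSO). 2 µl was serially subcultured into 100 µl broth per well and incubated a further 5 days at 28 °C. MFC is the lowest concentration with no visible growth, taken as 99.5% killing of the original inoculum.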

[26] = system: Penicillium ochrochloron; test: Antifungal activity against Penicillium ochrochloron ATCC 9112 treated for 72 hrs followed by sub-cultivated for 5 days by serial dilution method; type: functional; outline: as §4
[27] = system: Trichoderma viride; test: Antifungal activity against Trichoderma viride IAM 5061 treated for 72 hrs followed by sub-cultivated for 5 days by serial dilution method; type: functional; outline: as §4
[28] = system: Aspergillus fumigatus; test: Antifungal activity against Aspergillus fumigatus human isolate treated for 72 hrs followed by sub-cultivated for 5 days by serial dilution method; type: functional; outline: as §4
[29] = system: Aspergillus niger; test: Antifungal activity against Aspergillus niger ATCC 6275 treated for 72 hrs followed by sub-cultivated for 5 days by serial dilution method; type: functional; outline: as §4
[30] = system: Aspergillus flavus; test: Antifungal activity against Aspergillus flavus ATCC 9643 treated for 72 hrs followed by sub-cultivated for 5 days by serial dilution method; type: functional; outline: as §4
[31] = system: Aspergillus versicolor; test: Antifungal activity against Aspergillus versicolor ATCC 11730 treated for 72 hrs followed by sub-cultivated for 5 days by serial dilution method; type: functional; outline: as §4
[32] = system: Fulvia fulva; test: Antifungal activity against Fulvia fulva treated for 72 hrs followed by sub-cultivated for 5 days by serial dilution method; type: functional; outline: as §4

| MIC [1] | MIC [2] | MIC [3] | MIC [4] | MIC [5] | MIC [6] | MIC [7] | MIC [8] | MIC [17] | MIC [18] | MIC [19] | MIC [20] | SMILES | MBC [9] | MBC [10] | MBC [11] | MBC [12] | MBC [13] | MBC [14] | MBC [15] | MBC [16] | other results |
| --- | --- | --- | --- | --- | --- | --- | --- | --- | --- | --- | --- | --- | --- | --- | --- | --- | --- | --- | --- | --- | --- |
| 240 µM (≈ 99.5 µg/mL) | 240 µM (≈ 99.5 µg/mL) | 240 µM (≈ 99.5 µg/mL) | 240 µM (≈ 99.5 µg/mL) | 240 µM (≈ 99.5 µg/mL) | 240 µM (≈ 99.5 µg/mL) | 240 µM (≈ 99.5 µg/mL) | 240 µM (≈ 99.5 µg/mL) | 120 µM (≈ 49.7 µg/mL) | 120 µM (≈ 49.7 µg/mL) | 240 µM (≈ 99.5 µg/mL) | 20 µM (≈ 8.29 µg/mL) | COc1cc(Cc2n[nH]c(=S)n2C(C)(C)C)c(S(=O)(=O)N(C)C)cc1OC | 420 µM (≈ 174 µg/mL) | 480 µM (≈ 199 µg/mL) | 420 µM (≈ 174 µg/mL) | 420 µM (≈ 174 µg/mL) | 420 µM (≈ 174 µg/mL) | 420 µM (≈ 174 µg/mL) | 420 µM (≈ 174 µg/mL) | 420 µM (≈ 174 µg/mL) | MIC [21]: 240 µM (≈ 99.5 µg/mL); MIC [22]: 240 µM (≈ 99.5 µg/mL); MIC [23]: 240 µM (≈ 99.5 µg/mL); MIC [24]: 240 µM (≈ 99.5 µg/mL); MFC [25]: 240 µM (≈ 99.5 µg/mL); MFC [26]: 360 µM (≈ 149 µg/mL); MFC [27]: 240 µM (≈ 99.5 µg/mL); MFC [28]: 120 µM (≈ 49.7 µg/mL); MFC [29]: 360 µM (≈ 149 µg/mL); MFC [30]: 360 µM (≈ 149 µg/mL); MFC [31]: 360 µM (≈ 149 µg/mL); MFC [32]: 240 µM (≈ 99.5 µg/mL) |
| 270 µM (≈ 100 µg/mL) | 270 µM (≈ 100 µg/mL) | 400 µM (≈ 148 µg/mL) | 400 µM (≈ 148 µg/mL) | 400 µM (≈ 148 µg/mL) | 540 µM (≈ 200 µg/mL) | 400 µM (≈ 148 µg/mL) | 270 µM (≈ 100 µg/mL) | 140 µM (≈ 51.9 µg/mL) | 140 µM (≈ 51.9 µg/mL) | 140 µM (≈ 51.9 µg/mL) | 140 µM (≈ 51.9 µg/mL) | CCn1c(Cc2cc(OC)c(OC)cc2S(=O)(=O)N(C)C)n[nH]c1=O | 540 µM (≈ 200 µg/mL) | 810 µM (≈ 300 µg/mL) | 400 µM (≈ 148 µg/mL) | 540 µM (≈ 200 µg/mL) | 540 µM (≈ 200 µg/mL) | 540 µM (≈ 200 µg/mL) | 540 µM (≈ 200 µg/mL) | 270 µM (≈ 100 µg/mL) | MIC [21]: 270 µM (≈ 100 µg/mL); MIC [22]: 270 µM (≈ 100 µg/mL); MIC [23]: 140 µM (≈ 51.9 µg/mL); MIC [24]: 270 µM (≈ 100 µg/mL); MFC [25]: 270 µM (≈ 100 µg/mL); MFC [26]: 270 µM (≈ 100 µg/mL); MFC [27]: 270 µM (≈ 100 µg/mL); MFC [28]: 270 µM (≈ 100 µg/mL); MFC [29]: 450 µM (≈ 167 µg/mL); MFC [30]: 450 µM (≈ 167 µg/mL); MFC [31]: 450 µM (≈ 167 µg/mL); MFC [32]: 270 µM (≈ 100 µg/mL) |
